Screening results from PubChem BioAssay.
Mcl-1 Bim block: inhibitors of Bim peptide binding to Mcl-1, primary screen, biochemical, bead-based flow cytometry, multiplex; inhibition, % at 10 µM; Bim peptide-Mcl-1 binding; 0.1% of 190,000 active; in the data active = inhibition above about 40%;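 note: 0% = no compound tracer wells and 100% = peptide blocker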
Target sequence (Q07820 whole entry, looked up): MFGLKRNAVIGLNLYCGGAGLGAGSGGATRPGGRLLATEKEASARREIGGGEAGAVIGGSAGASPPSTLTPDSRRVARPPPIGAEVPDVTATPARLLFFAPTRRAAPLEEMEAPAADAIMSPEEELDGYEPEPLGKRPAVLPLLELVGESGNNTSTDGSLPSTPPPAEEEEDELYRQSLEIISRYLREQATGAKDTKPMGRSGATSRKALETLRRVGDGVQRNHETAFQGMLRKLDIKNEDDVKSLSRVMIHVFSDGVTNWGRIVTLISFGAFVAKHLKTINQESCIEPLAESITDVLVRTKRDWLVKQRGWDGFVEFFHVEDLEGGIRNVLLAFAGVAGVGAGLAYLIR
14-3-3 Bad inh: inhibitors of 14-3-3 zeta/Bad binding, primary screen, biochemical, TR-FRET, bovine 14-3-3 zeta; 14-3-3 protein zeta/delta (Bos taurus), P63103; TR-FRET 14-3-3zeta/Dy647-pBad peptide displacement, 1 h; inhibition, % at 21.7 µM; 0.71% of 220,000 active; AID 781, 2007;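 active = inhibition above about 70%, limit read from the data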;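 note: 0% = full 14-3-3 plus peptide FRET controls and 100% = background without 14-3-3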
Target sequence (P63103 whole entry, looked up): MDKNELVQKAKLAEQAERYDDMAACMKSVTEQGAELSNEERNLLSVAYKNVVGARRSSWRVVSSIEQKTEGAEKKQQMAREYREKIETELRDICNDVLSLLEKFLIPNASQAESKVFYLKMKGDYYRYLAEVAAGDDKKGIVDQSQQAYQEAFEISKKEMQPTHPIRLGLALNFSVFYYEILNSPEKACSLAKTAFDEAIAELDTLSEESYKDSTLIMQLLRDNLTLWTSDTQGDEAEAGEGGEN
Biofilm kill mix: clotrimazole potentiators killing C. albicans biofilm, primary screen, 4-compound mixtures. AID 1242, 2008. inhibition, % at 7.6 µM. 0.02% of 120,000 active. C. albicans biofilm persisters + clotrimazole, fluorescence viability; primary screen in compound mixtures of four per well;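 note: compounds exposed to preformed 24 h biofilms for 48 h; 0% = untreated biofilm control and 100% = clotrimazole plus chlorhexidine kill blank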
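Test system: C. albicans biofilms. Buffer or medium: RPMI/MOPS medium, pH 7.0. Timing: 48 h compound exposure at 37 °C. Technique: Alamar Blue fluorescence. Evaluation: percent inhibition of biofilm viability.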
Hck Nef HTS: inhibitors of Nef-activated human Hck kinase, primary screen, biochemical, Z-Lyte FRET, 384-well, Hck-YEEI | Recombinant Hck-YEEI plus Nef, Z-Lyte FRET kinase assay | 0.68% of 220,000 active | AID 463187, 2010 | inhibition, % at 20 µM | Tyrosine-protein kinase HCK (Homo sapiens), P08631;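 active = Hck-Nef kinase inhibition above about 50%, limit read from the data; inactive = inhibition below that limit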;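 note: 0% = DMSO with Hck plus Nef and 100% = Hck alone without Nef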
Mcl1-Noxa inh: Mcl-1/Noxa binding inhibitors, primary screen, biochemical, TR-FRET, 1536-well; TR-FRET Mcl-1/Noxa peptide binding, 2 h; 1.5% of 220,000 active; inhibition, % at 21.7 µM; Induced myeloid leukemia cell differentiation protein Mcl-1 (Homo sapiens), Q07820;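 active = compounds that cut the protein-peptide binding signal by more than 50% relative to plate controls in a single-dose test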;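 note: His-tagged Mcl-1 with rhodamine Noxa BH3 peptide and terbium anti-His antibody; 0% = Mcl-1 plus Noxa peptide wells and 100% = peptide-only wells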
Mcl1-Bid inh: Mcl-1/Bid binding inhibitors, primary screen, biochemical, TR-FRET, 1536-well; Induced myeloid leukemia cell differentiation protein Mcl-1 (Homo sapiens), Q07820; TR-FRET Mcl-1/Bid-Dy647 peptide binding; inhibition, % at 21.7 µM; 0.97% of 220,000 active;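 active = compounds that cut the binding signal by more than half at the single screening dose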;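 note: His-tagged Mcl-1 with europium anti-His antibody binding Bid BH3 peptide; 0% = Mcl-1 plus peptide wells and 100% = peptide-only wells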
* = called active by the depositor; · = no result given; + = active, no number; [ ] = another dose, or the depositor's remark. Rows were chosen to be rich in hits. Some 3.2% of all compounds tested hit in one or more screens of this group.

SMILES	Mcl-1 Bim block	14-3-3 Bad inh	Biofilm kill mix	Hck Nef HTS	Mcl1-Noxa inh	Mcl1-Bid inh
Oc1ccc(-c2csc(Nc3ncccn3)n2)c(O)c1	-2	8	8	25	72*	41
Cc1cc(C)nc(N2CCCC(CCC(=O)NCc3ccc(F)c(F)c3)C2)n1 (stereo not drawn)	-1	-3	16	6	9	-15
COc1ccc(C(=O)Nc2ccc3c(c2)C(=O)c2ccccc2C3=O)cc1OC	0	69	12	-2	68*	85*
Nc1ccc(N2CCN(c3ccc(F)cc3)CC2)cc1	1	-4	10	7	61*	-30
Cc1ccc2nsnc2c1NC(=O)c1cccnc1Cl	-1	-6	14	7	15	13
O=C(O)c1ccc(COc2c(F)c(F)c(F)c(F)c2F)o1	-3	-1	·	-8	24	17
CCN1CCCc2cc(CN(CCN3CCOCC3)C(=S)Nc3cccc(Cl)c3)ccc21	-1	-13	16	-24	30	-53
CCOC(=O)c1ccccc1NC(=O)c1nc2nccc(C)n2n1	-1	-3	·	-1	9	79*
Cc1ccc(-c2nc3ccc(Cl)cc3n2OC(C)C(=O)O)cc1 (stereo not drawn)	0	8	11	-20	11	3
O=C(/C=C/c1ccc(F)cc1)c1cc(Br)ccc1O	·	0	20	16	18	10
N=C1/C(=C\c2ccc(-c3cccc(Cl)c3)o2)C(=O)N=C2SC=C(c3ccccc3)N12	-2	3	17	3	51*	-24
Cc1ccc(Cl)cc1Nc1nc(-c2sc(NC(=O)c3ccco3)nc2C)cs1	-5	4	·	3	18	-7
Nc1nonc1N/N=C\c1ccccc1	·	-7	20	24	-12	-2
CCCC(C)NC(=O)CSc1nnc2ccccn12 (stereo not drawn)	0	-4	2	15	3	-7
CCOC(=O)Cn1c(=O)oc2cc(S(=O)(=O)Nc3ccc(N(CC)CC)cc3C)ccc21	-2	-3	·	6	54*	-12
O=C(O)Cn1cnc2c(=S)nc[nH]c21	·	-3	-3	-1	9	99*
CCOc1cc(NC(=S)NCC2CCCO2)c(OCC)cc1NC(=O)c1cccc(F)c1 (stereo not drawn)	-2	-7	-2	22	16	-54
CCN(CC)c1ccc(NC(=O)/C=C\c2ccccc2Cl)cc1	0	8	·	0	91*	29
COc1ccc(/C=N/Nc2nonc2N)cc1	0	-5	·	1	61*	-12
COc1ccccc1C1CC(c2ccc(F)cc2)Nc2ncnn21 (stereo not drawn)	0	17	·	2	4	-12
CC1(C)Cc2c(c(-c3ccco3)nc3sc4c(NCCCO)ncnc4c23)CO1	·	1	9	5	49	2
Cc1cccc(NC(=O)CSc2nnc(-c3ccco3)n2CC2CCCO2)n1 (stereo not drawn)	-1	-8	9	13	-5	-9
Cc1cc(C)cc(NC(=O)N2CCN(Cc3ccc4c(c3)OCO4)CC2)c1	·	3	16	10	5	-7
CCCNC1CCS(=O)(=O)C1 (stereo not drawn)	0	-6	·	-1	-47	-20
Cc1cc(C)n(-c2nc3ccccc3c(=O)n2OCc2ccc(F)cc2)n1	1	70*[fluorescence artefact?]	·	4	16	13
SMILES	Mcl-1 Bim block	14-3-3 Bad inh	Biofilm kill mix	Hck Nef HTS	Mcl1-Noxa inh	Mcl1-Bid inh
O=C(c1ccco1)N1CCN(C(c2ccc(Cl)cc2)c2nnnn2CC2CCCO2)CC1 (stereo not drawn)	-6	81*	·	2	15	55*
O=C(NCCc1cccs1)c1cccs1	2	5	8	-22	3	-12
CC(O)c1n(C)c(Cl)c[n+]1C (stereo not drawn)	-2	16	·	10	25	-16
Nc1nc(SCC(=O)N2CCCC2)[nH]c(=O)c1NC(=O)c1cccs1	·	-9	24	1	-17	-33
Cc1ccc(N(C(C)C(=O)N2CCOCC2)S(C)(=O)=O)cc1C (stereo not drawn)	1	-4	-1	17	-4	-21
CCN(CCNC(=O)c1cccc(N2CCCC2=O)c1)c1ccccc1	-1	-4	·	6	26	-82
C=C(C)CNC(=S)N/N=C/c1ccc(NC(C)=O)cc1	-1	-7	24	-8	8	-19
Cc1ccc(S(=O)(=O)N2CCN(C(=O)c3ccc([N+](=O)[O-])cc3)C2)cc1	-2	-3	20	19	1	-15
N#CCSc1nc2cc(C(=O)N3CCCC3)ccc2c(=O)n1Cc1ccccc1	15	11	·	0	19	18
S=c1[nH]nc(-c2ccco2)n1/N=C/c1cccc(Cl)c1Cl	-8	5	21	1	72*	-46
C=CCn1c(=S)[nH]c2sc3c(c2c1=O)CCC3	-4	9	9	6	56*	-56
Nc1ccccc1C(=O)/C=C/c1ccc2c(c1)OCO2	-2	13	15	-9	-5	-3
COc1c(C)cc(Br)cc1C(=O)Nc1ccc(S(N)(=O)=O)cc1	44*	-13	7	14	7	-31
CSCCOC(=O)c1[nH]c2c(c1C)C(=O)CC(c1ccco1)C2 (stereo not drawn)	0	5	·	7	58*	-38
COCCNC(=O)c1cc2c(=O)n3cccc(C)c3nc2n(Cc2ccncc2)c1=N	-1	-1	·	151*	1	-5
O=C1N=c2ccccc2=C1c1[nH]c(=S)[nH]c1O	-4	7	15	3	65*	-24
O=C(Cn1c(-c2cscn2)nc2ccccc21)Nc1ccc2ccccc2c1	0	36	·	3	-38	28
O=C(CSCc1ccc(Cl)cc1)N/N=C/c1ccc(OCC(=O)Nc2ccccc2)cc1	3	3	·	4	6	58*
